Assay results reported in publication PMC4392893 (Cancer chemotherapy and pharmacology, 2014).
Where two headings read alike, the source gives them in different places.

What was measured:
[1] = test system: SCC Tu212 xenograft tumors; conditions: cited from earlier work
[2] = test system: MiPaPc xenografts; conditions: 10 and 20 mg/kg i.p., ref Manuscripts in preparation 2013; cited from earlier work
[3] = test system: osteoclastogenesis; conditions: in vitro; cited from earlier work
[4] = test system: osteoblastic differentiation and mineralization; conditions: in vitro, associated with Smad signaling; cited from earlier work
[5] = EF-24 stability in human plasma; type: in vitro ADME; conditions: for half-life at 31.25 nM / half-life at 1000 nM: human, plasma, Half-life in plasma
In short: (§1)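 Test compound at 31.25 or 1000 nM was held in plasma at 4°C and 37°C for 24 h. Plasmas: mouse and rat from heparin-CPD blood, dog heparinised, human from healthy volunteers. Aliquots at 5, 15 and 30 min and 1, 2, 4, 6 and 24 h went into silanized tubes, were frozen at −20°C, then protein-precipitated with methanol. Samples were quantified by LC/MS/MS (m/z 312→149) against an internal standard. Half-lives were derived from loss over time.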

[6] = EF-24 stability in mouse plasma; type: in vitro ADME; conditions: for Half-life in plasma: mouse plasma, 4°
In short: as §1

[7] = EF-24 stability in rat plasma; type: in vitro ADME; conditions: for Half-life in plasma: 4°
In short: as §1

[8] = EF-24 stability in dog plasma; type: in vitro ADME; conditions: for Half-life in plasma: dog plasma, 4°
In short: as §1

[9] = Partition ratio and stability in fresh mouse whole blood; type: in vitro ADME; conditions: 24-hour incubation in whole blood at 37°C
In short: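 Fresh mouse whole blood (heparin in citrate-phosphate-dextrose) was spiked in silanized amber vials and kept on ice or at 37°C for 24 h. On ice, aliquots were taken at 0, 5, 15, 30, 60, 120 and 240 min. Red cells were pelleted at 10,000 rpm for 3 min, and plasma was frozen at −20°C before LC/MS/MS. For partitioning, equal amounts (3.9–2000 nM) went into plasma and whole blood.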

[10] = target: human serum albumin (Homo sapiens, UniProt P02768); test: Binding to human serum albumin by ultracentrifugation; conditions: human serum albumin 40 mg/ml in phosphate buffered saline, pH 7.4
Chain of human serum albumin (P02768 25-609): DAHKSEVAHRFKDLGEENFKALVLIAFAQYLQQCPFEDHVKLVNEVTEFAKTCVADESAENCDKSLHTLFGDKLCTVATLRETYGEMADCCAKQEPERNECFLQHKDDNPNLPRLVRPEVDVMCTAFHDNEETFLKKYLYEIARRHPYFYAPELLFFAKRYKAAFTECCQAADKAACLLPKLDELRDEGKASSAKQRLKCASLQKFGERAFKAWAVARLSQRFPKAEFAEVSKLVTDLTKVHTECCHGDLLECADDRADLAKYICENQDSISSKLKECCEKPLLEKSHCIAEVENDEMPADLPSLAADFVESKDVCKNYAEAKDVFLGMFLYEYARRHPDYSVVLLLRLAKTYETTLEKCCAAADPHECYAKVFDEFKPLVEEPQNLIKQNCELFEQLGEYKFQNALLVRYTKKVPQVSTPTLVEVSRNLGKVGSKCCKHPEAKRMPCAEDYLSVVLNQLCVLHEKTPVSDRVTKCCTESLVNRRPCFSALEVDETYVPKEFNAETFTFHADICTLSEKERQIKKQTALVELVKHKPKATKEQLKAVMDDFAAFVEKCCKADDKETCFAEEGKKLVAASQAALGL
In short: (§2)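 Ultracentrifugation binding assay. Matrices were thawed mouse, rat, dog or human plasma, human serum albumin (40 mg/ml in PBS, pH 7.4) or α1-acid glycoprotein (1 mg/ml). Samples were incubated 30 min at 37°C, then spun at 90,000 rpm for 3 h at 4°C. Drug was measured by LC/MS/MS before and after spinning, with upper supernatant taken as unbound. Supernatant protein-free status was confirmed by DC protein assay. Binding was calculated from percent recovered.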

[11] = test system: human α1-acid glycoprotein; test: Binding to α1-acid glycoprotein by ultracentrifugation; conditions: α1-acid glycoprotein 1 mg/ml
In short: as §2

[12] = Pharmacokinetics in male CD2F1 mice; type: in vivo, mouse; conditions: for Bioavailability: by comparison of AUC values
In short: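 Male CD2F1 mice (19–26 g) received 10 mg/kg in D5W:DMSO (9:1) by tail-vein i.v., i.p. or oral gavage. Cardiac-puncture blood was drawn under methoxyflurane, two mice per time point, at 3–240 min (i.v.) or 3–480 min (i.p., oral). Plasma was analysed by LC/MS/MS. Half-life came from compartmental and AUC/CL from noncompartmental analysis of mean concentrations, bioavailability from AUC ratios. Urine was pooled over 24 h after 25 or 32 mg/kg i.v.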

[13] = NADPH-dependent metabolism in mouse liver microsomes; type: in vitro ADME; conditions: 10 μM, 15-minute incubation
In short: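 Liver microsomes came from male CD2F1 mice, untreated or given phenobarbital (80 mg/kg) or 3-methylcholanthrene (20 mg/kg) i.p. for 3 days. Microsomes were isolated on day 4 by differential centrifugation. Test compound at 10 µM was incubated at 37°C with 0.2–1 mg/ml protein, 1.0 mM NADPH, 5 mM MgCl2 and 100 mM potassium phosphate, pH 7.4, for 15 min. Controls lacked NADPH. Reactions were stopped with ice-cold methanol, and remaining drug was measured by LC/MS/MS.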

[14] = NADPH-dependent metabolism in human liver microsomes; type: in vitro ADME; conditions: 10 μM, 120 minutes (Fig 4 legend)
In short: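 Pooled human liver microsomes came from livers unsuitable for transplantation. They were preincubated 2 min in 100 mM potassium phosphate (pH 7.4), 5 mM MgCl2 ± 1.0 mM NADPH at 37°C. Reactions were started with test compound (10 µM) at 0.2–1 mg/ml protein and ran 120 min. NADPH-free incubations served as controls. Reactions were quenched with ice-cold methanol (2:1), and remaining drug was quantified by LC/MS/MS.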

[15] = Light sensitivity during assay development; type: physicochemical; conditions: second peak prevented by aluminum foil or amber vials
[16] = test system: NCI anti-cancer cell line screen; conditions: read-out: Mean GI50; cited from earlier work
[17] = test system: HCT-116 human colon tumor xenograft; conditions: cited from earlier work
[18] = test system: NF-kB pathway; conditions: mouse RAW264.7 macrophages; cited from earlier work
[19] = test system: IKKβ; conditions: cited from earlier work
[20] = athymic nude mice, cited from earlier work
[21] = 10 mg/kg, intraperitoneal, male CD2F1 mice
[22] = 10 mg/kg, oral, male CD2F1 mice
[23] = male, CD2F1, mouse, plasma, ip, 10 mg/kg
[24] = male, CD2F1, mouse, plasma, iv, 10 mg/kg
[25] = male, CD2F1, mouse, plasma, po, 10 mg/kg

## CN1C/C(=C\c2ccccn2)C(=O)/C(=C/c2ccccn2)C1 [UBS-109]
[1]; 50, 100 and 150 mg/kg p.o., ref Manuscripts in preparation 2013
  Effect on xenografts: dose response
[2]
  Effect on xenografts: dose response
[3]
  Effect on osteoclastogenesis as compared with curcumin: suppressive effect
[4]
  Effect on osteoblastic differentiation and mineralization: unique stimulatory effect

## CC(=O)O.O=C1C(=Cc2ccccc2F)CNCC1=Cc1ccccc1F [EF-24, 3,5-bis[(2-fluorophenyl)methylene]-4-piperidinone acetate]
[5]; 24-hour period
  Stability in plasma: stable
[5]; 4°
  half-life at 31.25 nM: 84 h
  half-life at 1000 nM: 100 h
[5]; 37°
  half-life at 31.25 nM: 79 h
  half-life at 1000 nM: 58 h
[6]; 31.25 nM
  Half-life in plasma: Stable
[6]; 1000 nM
  Half-life in plasma: Stable
[6]; mouse, plasma
  half-life: 11 h
  half-life at 31.25 nM: 12 h
  half-life at 1000 nM: 10 h
[7]; rat plasma, 31.25 nM
  Half-life in plasma: Stable
[7]; rat plasma, 1000 nM
  Half-life in plasma: Stable
[7]; rat plasma, 24-hour period
  Stability in plasma: stable
[7]; rat, plasma
  half-life at 31.25 nM: 50 h
  half-life at 1000 nM: 66 h
[8]; 31.25 nM
  Half-life in plasma: Stable
[8]; 1000 nM
  Half-life in plasma: Stable
[8]; dog, plasma
  half-life: 35 h
  half-life at 31.25 nM: 36 h
  half-life at 1000 nM: 33 h
[9]
  Stability in whole blood: Multi-exponential loss
[10]
  Percent bound: 95-100%
[11]
  Percent bound: < 20%
[12]; 10 mg/kg, i.p., male CD2F1 mice, plasma
  Time of secondary peak concentration: 360 min
[12]; 10 mg/kg, i.v., male CD2F1 mice
  Peak plasma concentration: 2.5 µM
[12]; 10 mg/kg, intraperitoneal
  Bioavailability: 34.7%
[12]; [21]
  t1/2z: 3.65 h
  t1/2α: 8.9 min
[12]; 10 mg/kg, intraperitoneal, male CD2F1 mice, plasma
  Cmax: 833 nM
[12]; 10 mg/kg, intravenous, male CD2F1 mice
  t1/2α: 0.4 min
[12]; 10 mg/kg, oral
  Bioavailability: 60.1%
[12]; [22]
  t1/2z: 2.95 h
  t1/2α: 3.3 min
[12]; 10 mg/kg, oral, male CD2F1 mice, plasma
  Cmax: 882 nM
[12]; [23]
  AUC: 0.346 µM·h
  Tmax: 3 min
[12]; male, CD2F1, mouse, plasma, ip, 10 mg/kg, t1/2z, intraperitoneal, male CD2F1 mice
  half-life: ~3.33 h
[12]; [24]
  AUC: 0.996 µM·h
  Tmax: 2.7 min
  Vd: 4.85 L/kg
  clearance: 482 mL/min/kg
[12]; male, CD2F1, mouse, plasma, iv, 10 mg/kg, Cmax, male CD2F1 mice
  Cmax: 2490 nM
[12]; male, CD2F1, mouse, plasma, iv, 10 mg/kg, t1/2z (terminal elimination half-life), male CD2F1 mice
  half-life: 1.23 h
[12]; male, CD2F1, mouse, plasma, iv, 10 mg/kg, t1/2β, male CD2F1 mice
  half-life: 0.09 h
[12]; [25]
  AUC: 0.599 µM·h
  Tmax: 3 min
[12]; male, CD2F1, mouse, plasma, po, 10 mg/kg, t1/2z, male CD2F1 mice
  half-life: ~3.33 h
[12]; mice administered 25 mg/kg or 32 mg/kg intravenously
  EF-24 in 24-hour pooled urine: not detected
[13]; liver microsomes from 3MC-pretreated mice
  EF-24 consumed by NADPH-dependent metabolism: 54%
[13]; liver microsomes from PB-pretreated mice
  EF-24 consumed by NADPH-dependent metabolism: 41%
[13]; liver microsomes from untreated mice
  EF-24 consumed by NADPH-dependent metabolism: 40%
[14]
  EF-24 consumed by NADPH-dependent metabolism: > 70%
[15]
  Stability to light: light sensitivity
[16]
  GI50: 700 nM
[17]; dose of 200 μg/kg
  Tumor growth in vivo: inhibited tumor growth
[17]; mice, little apparent toxicity, no reference given
  Growth of HCT-116 human colon tumor xenograft: potent growth inhibition

## O=C1C(=Cc2ccccn2)CNCC1=Cc1ccccn1 [EF31, 3,5-Bis(2-pyridinylmethylidene)-4piperidone]
[18]
  Fold more potent blocker of NF-kB pathway activity than EF24: 7 fold
  Fold more potent blocker of NF-kB pathway activity than curcumin: > 10 fold
[19]
  Fold more effective inhibition of IKKβ vs. EF24: ~ 65 fold
[20]; 15 mg/kg i.p.
  Average AUC(0-∞): 3386 h x ng mL^−1
[20]; 25 mg/kg i.p.
  Average AUC(0-∞): 7769 h x ng mL^−1
[1]; 15 and 25 mg/kg i.p.
  Effect on xenograft tumors: dose-response
[3]
  Effect on osteoclastogenesis as compared with curcumin: suppressive effect
